# The entries come from a sample that favours hits as a whole.
# KDM4C inh – inhibitors of GASC-1 (KDM4C) histone demethylase, primary screen, biochemical, single concentration HTS | GST-KDM4C 2-372, H3K9me3 peptide, LANCE TR-FRET | inhibition, % at 12.5 µM | 96,000 compounds, 0.15% hits | AID 720574, 2013;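 active = mean replicate inhibition above about 25%, with at least 55% of replicates also reaching it, limit read from the data, passing the limit was not always enough; inconclusive = only one of those two conditions met; inactive = neither condition met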
# Target sequence (Q9H3R0 2-372 limits assumed): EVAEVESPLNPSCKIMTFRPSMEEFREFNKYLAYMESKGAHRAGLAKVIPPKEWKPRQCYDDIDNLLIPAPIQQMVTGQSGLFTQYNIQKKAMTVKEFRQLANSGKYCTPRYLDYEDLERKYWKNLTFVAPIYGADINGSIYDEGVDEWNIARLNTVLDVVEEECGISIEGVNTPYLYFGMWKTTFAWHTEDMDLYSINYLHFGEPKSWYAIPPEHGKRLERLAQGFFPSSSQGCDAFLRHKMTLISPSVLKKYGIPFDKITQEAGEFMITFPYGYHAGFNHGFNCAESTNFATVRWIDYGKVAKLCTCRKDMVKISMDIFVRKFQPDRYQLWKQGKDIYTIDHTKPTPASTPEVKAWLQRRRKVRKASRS
#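 System: N-terminal GST-fused human GASC-1 (KDM4C) fragment, residues 2-372 / Amount: 10 nM GST-KDM4C in enzyme reaction / Also added: H3K9me3 peptide with Fe(II)/2OG / Times: 30 min demethylation and 1 h detection at room temperature / Signal: LANCE TR-FRET / Read-out basis: Fall in 671/618 emission ratio as inhibition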
# IDH1 R132H inh – inhibitors of IDH1 R132H reductase, primary screen, biochemical, plate reader, single point; diaphorase/resazurin fluorescence, 60 min; inhibition, % at 10 µM; 70,000 compounds, 0.18% hits; AID 624101, 2012; in the data active = inhibition above about 34%; inconclusive = no clear call, values can overlap the other calls; inactive = below about 11%;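 note: 0% = DMSO and 100% = no enzyme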
# T cruzi growth-1 – T. cruzi intracellular proliferation inhibitors, primary screen, cell-based, beta-gal Tulahuen parasites, NIH3T3 host, luminescence; inhibition, % at 8.34 µM; T. cruzi beta-gal in NIH3T3, GalScreen luminescence, 90 h; 77,000 compounds, 5.9% hits;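 active = mean inhibition above about 93%, with at least 55% of replicates each passing it, limit read from the data, passing the limit was not always enough; inconclusive = only one of those two conditions holds; inactive = neither condition holds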
# T cruzi growth-2 – T. cruzi intracellular proliferation inhibitors, confirmation, cell-based, NIH3T3 host, beta-gal parasite, luminescence, cherry-pick | shares compounds with T cruzi growth-1 | 5,600 compounds, 72% hits | T. cruzi beta-gal in NIH3T3, GalScreen luminescence, 90 h | inhibition, % at 8.35 µM;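 active = mean replicate inhibition above about 95% and at least 55% of replicates individually reaching it, limit read from the data; inconclusive = only one of the two criteria is met; inactive = neither criterion is met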
# T cruzi growth-3 – inhibitors of intracellular T. cruzi replication, confirmation, NIH3T3 host cells, beta-gal parasites, cherry-pick, set 2. T. cruzi beta-gal in NIH3T3, GalScreen luminescence, 90 h. 5,600 compounds, 21% hits. shares compounds with T cruzi growth-1. inhibition, % at 2.09 µM;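 active = mean inhibition above about 95%, with at least 55% of replicates also reaching it, limit read from the data; inconclusive = meets just one of the two conditions; inactive = meets neither condition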;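 note: plate controls were neutral control median for no effect and positive control median for full effect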
# NIH3T3 tox – cytotoxicity in mouse NIH/3T3 fibroblasts, confirmation, cytotoxicity control for T. cruzi proliferation inhibitor project, cell-based, cherry-pick, single point; shares compounds with T cruzi growth-1; 5,600 compounds, 14% hits; NIH/3T3 viability, CellTiter-Glo ATP luminescence, 90 h; cytotoxicity (signal decrease), % at 8.35 µM; AID 651742, 2012;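 active = mean signal decrease across replicates above about 35% based on untreated-well scatter, with enough replicates individually passing, limit read from the data; inconclusive = no rule stated though some were filed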;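 note: 0% = median of neutral control wells and 100% = median of positive control wells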
# NIH3T3 tox 2 – NIH/3T3 fibroblast cytotoxicity, confirmation, cytotoxicity control, cell-based, cherry-pick, single point, set 2; shares compounds with T cruzi growth-1; NIH/3T3 viability, CellTiter-Glo ATP luminescence, 90 h; 5,600 compounds, 56% hits; inhibition, % at 24.9 µM;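 active = mean loss of cell viability signal at or above a set limit, and enough replicates individually reaching it; inconclusive = meets only the mean limit or only the replicate share; inactive = meets neither condition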;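 note: 0% = median of neutral control wells and 100% = median of positive control wells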
# The depositor's hits bear a star; ? = inconclusive; . = not tested or not shown.
SMILES,KDM4C inh,IDH1 R132H inh,T cruzi growth-1,T cruzi growth-2,T cruzi growth-3,NIH3T3 tox,NIH3T3 tox 2
CN(C)CC(=O)N1[C@H](C#N)[C@@H](c2ccc(C#CC3CCCC3)cc2)[C@@H]1CO,1.5,.,?,85.4,21.8,3.1,104.6*
COc1ccc(-c2ccc([C@@H]3[C@@H](C#N)N(C(=O)C4CCCC4)[C@H]3CO)cc2)cc1,-0.4,.,42.5,.,.,.,.
Cc1ccc(S(=O)(=O)N(C)C[C@@H]2Oc3c(NC(=O)Nc4cccc5ccccc45)cccc3C(=O)N([C@@H](C)CO)C[C@H]2C)cc1,0.9,0.1,109.6*,-8.4,-14.2,-9.1,-8.8
O=C(NCCc1ccncc1)[C@H]1[C@H](CO)[C@H]2Cn3c(ccc(-c4ccncc4)c3=O)[C@@H]1N2,-0.9,.,56.6,.,.,.,.
CN1CCN(C(=O)C[C@H]2CC[C@@H](NS(=O)(=O)c3cccc(F)c3)[C@@H](CO)O2)CC1,0.9,-0.2,18.2,.,.,.,.
CCC(=O)N(C)C[C@H]1Oc2cc(C#CCC(C)C)ccc2S(=O)(=O)N([C@H](C)CO)C[C@@H]1C,-0.6,-3.0,55.3,.,.,.,.
Cc1noc(C)c1S(=O)(=O)N(C)C[C@@H]1OCCCC[C@H](C)Oc2ccc(NC(=O)Nc3cccc4ccccc34)cc2C(=O)N([C@H](C)CO)C[C@H]1C,1.8,2.1,83.3,.,.,.,.
CC(C)(C)[S@](=O)N1Cc2cc(C(=O)N3CCCCC3)nc(-c3cccc(-c4ccc(C#N)cc4)c3)c2[C@@H]1CCO,-0.4,0.4,100.8*,107.4*,75.2,13.7,18.5
CC=Cc1ccc2n(c1=O)C[C@@H]1[C@@H](CO)[C@H](C(=O)NCC3CCCCC3)[C@H]2N1C(C)=O (mixture of isomers),-0.1,.,-38.3,.,.,.,.
C[C@@H]1CCCCO[C@@H](CN(C)CC2CCCCC2)[C@H](C)CN([C@@H](C)CO)C(=O)c2cc(NC(=O)Nc3ccccc3)ccc2O1,2.3,1.3,104.8*,101.0*,57.8,31.3,104.5*
COc1ccc(-c2ccc3c(c2)[C@@H]2[C@@H](CCN2C(=O)CN2CCOCC2)[C@@H](CO)N3)cc1,0.2,.,60.0,.,.,.,.
Cc1noc(C)c1S(=O)(=O)Nc1cccc2c1O[C@H](CN(C)S(=O)(=O)c1cccs1)[C@H](C)CN([C@H](C)CO)C2=O,-1.8,.,-7.5,.,.,.,.
C[C@H]1CN([C@@H](C)CO)C(=O)c2cc(NC(=O)CCC(F)(F)F)ccc2O[C@H]1CN(C)Cc1ccc(-c2ccccc2)cc1,-0.6,.,86.3,.,.,.,.
C[C@H](CO)N1C[C@H](C)[C@H](CN(C)C(=O)c2ccc3c(c2)OCO3)Oc2ncc(C#CCN(C)C)cc2C1=O,4.2,-1.3,.,.,.,.,.
O=C(C[C@@H]1CC[C@H](NS(=O)(=O)c2ccc(F)cc2)[C@H](CO)O1)N1CCN(c2ccccc2)CC1,1.3,0.0,49.7,.,.,.,.
C[C@H](CO)N1C[C@H](C)[C@H](CN(C)Cc2ccc(Cl)c(Cl)c2)Oc2ccc(N(C)C)cc2CC1=O,-2.4,-1.2,?,70.6,12.0,-4.3,-1.5
CCCC#Cc1cnc2c(c1)C(=O)N([C@H](C)CO)C[C@H](C)[C@H](CN(C)C(=O)NC1CCCC1)O2,0.1,0.2,53.8,.,.,.,.
CN(C)C(=O)c1cccc(-c2ccc([C@H]3[C@H](CO)N4CCCCN(Cc5cccnc5)C[C@@H]34)cc2)c1,-0.6,.,100.7*,107.3*,90.9,-4.8,-5.7
CC(C)NC(=O)Nc1ccc2c(c1)CC(=O)N([C@@H](C)CO)C[C@@H](C)[C@H](CN(C)S(=O)(=O)c1ccc(Cl)cc1)O2,0.3,-0.3,42.5,.,.,.,.
C[C@@H]1CCCCO[C@H](CN(C)S(=O)(=O)c2ccc(Cl)cc2)[C@H](C)CN([C@H](C)CO)C(=O)c2cc(N(C)C)ccc2O1,0.6,-0.2,101.5*,104.5*,23.7,14.2,-2.5
COc1ccc(NC(=O)N2C[C@H](O)COC[C@@H]3O[C@@H](CC(=O)N4CCCCC4)CC[C@H]32)cc1,0.5,.,27.8,.,.,.,.
Cc1cc(C(=O)Nc2cccc3c2O[C@@H](CN(C)S(=O)(=O)c2ccc(Cl)cc2)[C@H](C)CN([C@H](C)CO)C3=O)n(C)n1,-0.5,.,18.2,.,.,.,.
COCC#Cc1ccc2c(c1)O[C@H](CN(C)S(=O)(=O)c1cccc(OC)c1)[C@@H](C)CN([C@@H](C)CO)S2(=O)=O,-0.4,0.1,58.1,.,.,.,.
CN1CCN(C(=O)c2cc3c(c(-c4cccc(-c5ccc(C#N)cc5)c4)n2)[C@@H](CCO)N([S@](=O)C(C)(C)C)C3)CC1,0.7,-0.1,36.7,.,.,.,.
Cc1ccccc1S(=O)(=O)N1[C@@H](C#N)[C@H](c2ccc(-c3ccccc3)cc2)[C@@H]1CO,-1.8,.,102.2*,82.3,16.6,7.0,17.7
SMILES,KDM4C inh,IDH1 R132H inh,T cruzi growth-1,T cruzi growth-2,T cruzi growth-3,NIH3T3 tox,NIH3T3 tox 2
C[C@@H]1CCCCO[C@@H](CN(C)CC2CCCCC2)[C@@H](C)CN([C@H](C)CO)C(=O)c2cc(NC(=O)CCC(F)(F)F)ccc2O1,-1.4,2.6,12.6,.,.,.,.
CCCNC(=O)N1CC2(CCN(C(=O)C3CCOCC3)CC2)c2c([nH]c3cc(OC)ccc23)[C@H]1CO,0.4,.,.,.,.,.,.
CS(=O)(=O)N1CCCCN2[C@@H](CO)[C@@H](c3ccc(-c4cccc(C#N)c4)cc3)[C@@H]2C1,0.0,.,-8.1,.,.,.,.
COc1ccc(-c2ccc([C@@H]3[C@@H](CO)N4CCCCN(C(=O)c5ccc(F)cc5)C[C@H]34)cc2)cc1,-1.2,.,122.8*,?,18.2,-5.4,56.9*
CCN(C[C@@H]1N[C@H](CO)[C@@H]1c1ccc(C2=CCCC2)cc1)C(=O)c1ccccc1,3.8,.,84.0,.,.,.,.
COc1cccc(-c2ccc3c(c2)[C@@H]2[C@@H](CCN2C(=O)C2CCOCC2)[C@@H](CO)N3)c1,3.0,.,103.3*,100.7*,?,12.9,17.0
C[C@@H]1CN([C@@H](C)CO)C(=O)c2cc(NC(=O)Nc3ccc(C(F)(F)F)cc3)ccc2O[C@@H](C)CCCCO[C@H]1CN(C)C(=O)C1CCCCC1,0.4,.,119.0*,108.1*,111.0*,2.8,7.5
Cc1ccccc1-c1ccc([C@H]2[C@@H](CO)N3CCCCN(Cc4cccnc4)C[C@H]23)cc1,-0.9,.,109.1*,105.7*,90.8,45.6*,106.1*
Cc1c(Br)c([N+](=O)[O-])nn1CC(=O)NCc1ccccn1,.,0.0,.,.,.,.,.
CN1C(=O)c2cc(NC(=O)NC3CCCC3)ccc2OC[C@H]2O[C@@H](CC(=O)O)CC[C@H]21,2.4,.,-38.1,.,.,.,.
CCOC(=O)Cc1cc(-c2ccccc2O)nc2ccc3ccccc3c12,.,1.5,.,.,.,.,.

# Assay outcomes as filed in PubChem BioAssay.
